In general, EC50 refers to the midpoint of the concentration-response curve. Higher therefore signals a less potent agent. By Ki is commonly meant the equilibrium dissociation constant of an inhibitor or competing ligand from its target.

Assay [1] has as its target T1, Alpha-2A adrenergic receptor (Homo sapiens) (UniProt P08913).
T1 sequence (whole entry): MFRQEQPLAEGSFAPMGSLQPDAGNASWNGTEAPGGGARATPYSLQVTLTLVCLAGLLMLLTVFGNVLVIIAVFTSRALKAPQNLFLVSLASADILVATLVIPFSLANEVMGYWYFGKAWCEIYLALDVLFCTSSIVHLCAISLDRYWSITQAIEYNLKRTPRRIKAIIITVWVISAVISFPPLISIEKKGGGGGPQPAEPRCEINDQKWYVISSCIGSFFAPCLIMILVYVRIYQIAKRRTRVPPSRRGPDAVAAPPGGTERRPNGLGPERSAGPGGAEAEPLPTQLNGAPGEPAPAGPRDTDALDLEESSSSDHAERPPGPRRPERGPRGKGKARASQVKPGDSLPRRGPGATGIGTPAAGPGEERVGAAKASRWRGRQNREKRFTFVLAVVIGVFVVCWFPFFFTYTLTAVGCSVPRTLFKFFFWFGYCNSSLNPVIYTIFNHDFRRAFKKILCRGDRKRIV
In words: Efficacy as percentage of the maximal effect observed for nonselective agonist UK-14304 in CHO cells expressing human Alpha-2A adrenergic receptor. Format: functional, cell-based.

Assay [2] addresses T2, Alpha-2A adrenergic receptor (Homo sapiens, UniProt P08913).
T2 sequence (P08913 whole entry): T1 sequence (whole entry)
In words: Agonist potency at Alpha-2A adrenergic receptor expressed in CHO cells. Format: functional, cell-based.

In assay [3] the target is T3, Alpha-1B adrenergic receptor (Homo sapiens, UniProt P35368).
T3 sequence (P35368 whole entry): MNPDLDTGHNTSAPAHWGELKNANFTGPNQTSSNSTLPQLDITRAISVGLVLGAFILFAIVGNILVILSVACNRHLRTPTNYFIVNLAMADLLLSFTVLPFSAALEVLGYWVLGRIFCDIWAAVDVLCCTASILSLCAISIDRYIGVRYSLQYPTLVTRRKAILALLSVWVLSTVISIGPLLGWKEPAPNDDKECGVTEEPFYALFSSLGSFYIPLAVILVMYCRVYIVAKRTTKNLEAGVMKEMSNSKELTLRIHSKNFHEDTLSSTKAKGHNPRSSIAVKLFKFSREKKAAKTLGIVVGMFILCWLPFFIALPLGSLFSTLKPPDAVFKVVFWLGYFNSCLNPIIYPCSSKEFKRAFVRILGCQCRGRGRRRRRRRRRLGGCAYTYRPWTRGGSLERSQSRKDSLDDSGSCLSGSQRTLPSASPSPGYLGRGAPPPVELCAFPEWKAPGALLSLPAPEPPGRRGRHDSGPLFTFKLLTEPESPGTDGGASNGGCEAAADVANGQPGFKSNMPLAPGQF
In words: Agonist potency at Alpha-1B adrenergic receptor expressed in rat-1 fibroblasts. It counts as functional.

The target in assay [4] is T4, Alpha-1A adrenergic receptor (Homo sapiens, UniProt P35348).
T4 sequence (P35348 whole entry): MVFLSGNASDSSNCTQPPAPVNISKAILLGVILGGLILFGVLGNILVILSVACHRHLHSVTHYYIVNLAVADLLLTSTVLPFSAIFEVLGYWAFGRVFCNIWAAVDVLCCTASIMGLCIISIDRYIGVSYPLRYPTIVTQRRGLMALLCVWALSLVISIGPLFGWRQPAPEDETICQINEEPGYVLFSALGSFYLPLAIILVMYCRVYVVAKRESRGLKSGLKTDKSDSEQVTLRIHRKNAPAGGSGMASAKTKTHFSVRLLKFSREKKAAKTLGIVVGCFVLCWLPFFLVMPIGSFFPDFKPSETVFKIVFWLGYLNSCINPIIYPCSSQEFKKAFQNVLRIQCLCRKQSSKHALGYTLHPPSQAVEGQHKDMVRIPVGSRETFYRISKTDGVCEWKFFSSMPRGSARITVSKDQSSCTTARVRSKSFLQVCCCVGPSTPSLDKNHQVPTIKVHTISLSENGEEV
In words: Agonist potency at Alpha-1 adrenergic receptor assayed in rat-1 fibroblasts expressing human Alpha-1 adrenergic receptor. It counts as functional. In a few lines:
(§1)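 Rat-1 fibroblasts expressing human α1a/α1b/α1d, grown in DMEM with 10% heat-inactivated FBS and 0.6 mg/mL G418, plated 6000 cells/well and cultured 48 h at 37 °C. Loaded 2 h at 37 °C with Calcium Green (4 μM), 0.2% pluronic acid and 2.5 mM probenecid in HEPES buffer pH 7.4. FLIPR read at room temperature: 10 s baseline, then 50 s after compound. 11-point curves as % of 40 μM phenylephrine response, top concentration typically 5 μM.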

Assay [5] has as its target T5, Alpha-2C adrenergic receptor (Homo sapiens, UniProt P18825).
T5 sequence (P18825 whole entry): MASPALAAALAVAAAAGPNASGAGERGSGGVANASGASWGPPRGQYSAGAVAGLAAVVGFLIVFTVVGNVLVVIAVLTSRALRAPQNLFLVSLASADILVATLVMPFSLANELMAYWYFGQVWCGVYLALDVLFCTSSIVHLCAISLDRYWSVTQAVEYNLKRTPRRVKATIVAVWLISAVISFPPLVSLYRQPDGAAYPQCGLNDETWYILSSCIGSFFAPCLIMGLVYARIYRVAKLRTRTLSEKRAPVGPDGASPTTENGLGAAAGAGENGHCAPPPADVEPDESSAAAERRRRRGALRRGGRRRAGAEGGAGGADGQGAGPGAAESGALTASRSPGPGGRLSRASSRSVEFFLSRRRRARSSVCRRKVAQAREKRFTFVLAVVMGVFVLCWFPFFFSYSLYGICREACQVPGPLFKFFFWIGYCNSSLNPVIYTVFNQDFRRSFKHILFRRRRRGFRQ
In words: Agonist potency at Alpha-2C adrenergic receptor expressed in CHO cells. Format: functional, cell-based.

Assay [6] deals with T6, Alpha-1A adrenergic receptor (Homo sapiens) (UniProt P35348).
T6 sequence (whole entry): T4 sequence (P35348 whole entry)
In words: Efficacy as % of the maximal effect observed for nonselective agonist phenylephrine in rat-1 fibroblasts expressing human Alpha-1 adrenergic receptor. Format: functional. In a few lines: as §1

The target of assay [7] is T2, Alpha-2A adrenergic receptor. In words: Affinity to human Alpha-2A adrenergic receptor determined by radioligand binding techniques from chinese hamster ovary (CHO) cells. It counts as cell-based.

As to `CSc1c(F)cccc1NCC1=NCCN1`, the Max was 102% in assay [1] and 91% in assay [6]. Moreover, the 50% effective concentration (EC50) in assay [2] was 100 nM; in assay [3], 85.1 nM; in assay [4], 7.76 nM; in assay [5], 15.8 nM. In assay [7], this compound showed a Ki of 166 nM.

The values are drawn from ChEMBL document CHEMBL1135421, “2-(Anilinomethyl)imidazolines as alpha1 adrenergic receptor agonists: the discovery of alpha1a subtype selective 2'-alkylsulfonyl-substituted analogues” (J Med Chem, 2002).
